In ChEMBL document CHEMBL2331415, “Tubulin inhibitors from an endophytic fungus isolated from Cedrus deodara” (2013):
Active and inactive are the calls of the source. No cut-off for these calls is given here.

Key:
A549 [1] = test: Cytotoxicity against human A549 cells at 1 uM after 48 hrs by sulforhodamine B assay; type: functional
Procedure, shortened: (§1)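 Cells kept in RPMI-1640 with 10% FCS and 1% penicillin-G at 37 °C under 5% CO2. Seeded at 8000–14 000 cells/100 μL and exposed for 48 h. Fixed with ice-cold TCA for 1 h at 4 °C, then water-washed and stained with 0.4% SRB for 0.5 h at room temperature. Unbound dye removed with 1% acetic acid; bound dye dissolved in 10 mM Tris (pH 10.05) and read at 540 nm.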

THP-1 [2] = test: Cytotoxicity against human THP1 cells at 1 uM after 48 hrs by sulforhodamine B assay; type: functional; procedure, shortened: as §1
Tubulin (Homo sapiens) [3] = biological target: T1, Tubulin (Homo sapiens) (UniProt P68371+Q9H4B7+P0DPH7+P68366+Q13509+Q71U36+P04350+Q3ZCM7+P07437+P68363+Q9BQE3+Q6PEY2+Q13885+Q9BVA1+Q9BUF5); test: Stabilization of tubulin polymerization in human THP1 cells at 1 uM after 24 hrs by immunofluorescence microscopic analysis; type: cell-based; conditions: THP-1
Procedure, shortened: (§2)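 THP-1 seeded at 1 × 10^5 cells/well on coverslips and allowed to adhere for 24 h before treatment. Fixed in 4% paraformaldehyde for 10 min, permeabilized with 0.5% Triton-X for 5 min and blocked with 10% goat serum. Probed with anti-α-tubulin (1:100, 1 h) then Alexa Fluor 488 secondary (1:500, 1 h), counterstained with DAPI 1 μg/mL and imaged by confocal microscopy. Three separate experiments.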

HCT-116 [4] = test: Cytotoxicity against human HCT116 cells at 1 uM after 48 hrs by sulforhodamine B assay; type: functional; procedure, shortened: as §1
HL-60 [5] = test: Induction of apoptosis in human HL60 cells assessed as condensation and fragmentation of nuclei at 50 uM after 30 hrs by DAPI staining based inverted fluorescence microscopy; type: functional, cell-based
Procedure, shortened: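 HL-60 seeded at 2 × 10^5 cells/mL in medium with 10% FCS and treated for 30 h at 37 °C, added from DMSO stock; controls got DMSO vehicle only. Air-dried smears fixed in methanol at −20 °C for 20 min, stained with DAPI 1 μg/mL in PBS for 20 min at room temperature in the dark, mounted in glycerol–PBS (1:1) and viewed by inverted fluorescence microscopy (40×).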

PC-3 [6] = test: Cytotoxicity against human PC3 cells at 50 uM after 48 hrs by sulforhodamine B assay; type: functional; procedure, shortened: as §1
Tubulin (Homo sapiens) [7] = biological target: T1, Tubulin (Homo sapiens); test: Inhibition of tubulin in human THP1 cells assessed as disruption and loss of microtubule organization at 50 uM after 48 hrs by immunofluorescence microscopic analysis; type: cell-based; conditions: THP-1; procedure, shortened: as §2
SK-HEP1 = test: Cytotoxicity against human SKHEP1 cells at 50 uM after 48 hrs by sulforhodamine B assay; type: functional; procedure, shortened: as §1
A549 [8] = test: Cytotoxicity against human A549 cells at 50 uM after 48 hrs by sulforhodamine B assay; type: functional; procedure, shortened: as §1
HCT-116 [9] = test: Cytotoxicity against human HCT116 cells at 50 uM after 48 hrs by sulforhodamine B assay; type: functional; procedure, shortened: as §1
THP-1 [10] = test: Cytotoxicity against human THP1 cells at 50 uM after 48 hrs by sulforhodamine B assay; type: functional; procedure, shortened: as §1
HL-60 [11] = test: Induction of apoptosis in human HL60 cells assessed as condensation, smoothening of the cell surface, blebbing of plasma membrane and formation of apoptotic bodies at 50 uM after 30 hrs by scanning electron microscopy; type: functional, cell-based
HL-60 [12] = test: Induction of apoptosis in human HL60 cells assessed as condensation, smoothening of the cell surface, blebbing of plasma membrane at 30 uM after 30 hrs by scanning electron microscopy; type: functional, cell-based
PC-3 [13] = test: Cytotoxicity against human PC3 cells at 1 uM after 48 hrs by sulforhodamine B assay; type: functional; procedure, shortened: as §1
A549 [14] = test: Cytotoxicity against human A549 cells at 20 uM after 48 hrs by sulforhodamine B assay; type: functional
Procedure, shortened: (§3)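 Cells grown in RPMI-1640 with 10% FCS and 1% penicillin-G at 37 °C, 5% CO2. Seeded at 8000–14 000 cells/100 μL and exposed for 48 h. Fixed with ice-cold TCA for 1 h at 4 °C, stained with 0.4% SRB for 0.5 h at room temperature, washed with 1% acetic acid, bound dye solubilised in 10 mM Tris pH 10.05, read at 540 nm.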

THP-1 [15] = test: Cytotoxicity against human THP1 cells at 20 uM after 48 hrs by sulforhodamine B assay; type: functional; procedure, shortened: as §3
HCT-116 [16] = test: Cytotoxicity against human HCT116 cells at 20 uM after 48 hrs by sulforhodamine B assay; type: functional; procedure, shortened: as §3

Structure (SMILES): CC(=O)O[C@H]1C(=O)[C@@]2(C)[C@H]([C@H](OC(=O)c3ccccc3)[C@]3(O)C[C@H](OC(=O)[C@H](O)[C@@H](NC(=O)c4ccccc4)c4ccccc4)C(C)=C1C3(C)C)[C@]1(OC(C)=O)CO[C@@H]1C[C@@H]2O [PACLITAXEL]
- Activity (A549 [1]): 82%
- Activity (THP-1 [2]): 71%
- Activity (Tubulin (Homo sapiens) [3]): Active
- Activity (HCT-116 [4]): 72%

Structure (SMILES): CC1=C[C@H](O)[C@@H]2O[C@@H]2C1=O
- Activity (HL-60 [5]): Active
- Activity (PC-3 [6]): 22%
- microtubule disruption (Tubulin (Homo sapiens) [7]): Active
- Activity (SK-HEP1): 100%
- Activity (A549 [8]): 98%
- Activity (HCT-116 [9]): 56%
- Activity (THP-1 [10]): 50%
- Activity (HL-60 [11]): Active
- Activity (HL-60 [12]): Active

Structure (SMILES): C[C@H]1C[C@H]2CCCC(O)=C2C(=O)O1
- Activity (HL-60 [5]): Active
- Activity (PC-3 [6]): 23%
- microtubule disruption (Tubulin (Homo sapiens) [7]): Active
- Activity (SK-HEP1): 23%
- Activity (A549 [8]): 15%
- Activity (HCT-116 [9]): 44%
- Activity (THP-1 [10]): 54%
- Activity (HL-60 [11]): Active
- Activity (HL-60 [12]): Active

Structure (SMILES): CO[C@@]12[C@H](COC(N)=O)C3=C(C(=O)C(C)=C(N)C3=O)N1C[C@@H]1N[C@@H]12 [MITOMYCIN]
- Activity (PC-3 [13]): 59%

Structure (SMILES): C[C@@H]1C[C@H]2CC(=O)C[C@H](C2)O1
- Activity (HL-60 [5]): Active
- Activity (PC-3 [6]): 23%
- microtubule disruption (Tubulin (Homo sapiens) [7]): Active
- Activity (SK-HEP1): 26%
- Activity (A549 [8]): 71%
- Activity (HCT-116 [9]): 59%
- Activity (THP-1 [10]): 0%
- Activity (HL-60 [11]): Active
- Activity (HL-60 [12]): Active

Structure (SMILES): C[C@H]1C[C@H]2CC[C@H](O)C(O)=C2C(=O)O1
- Activity (HL-60 [5]): Active
- Activity (PC-3 [6]): 34%
- microtubule disruption (Tubulin (Homo sapiens) [7]): Active
- Activity (SK-HEP1): 3%
- Activity (A549 [8]): 35%
- Activity (HCT-116 [9]): 35%
- Activity (THP-1 [10]): 40%
- Activity (HL-60 [11]): Active
- Activity (HL-60 [12]): Active

Structure (SMILES): O=c1[nH]cc(F)c(=O)[nH]1 [FLUOROURACIL]
- Activity (A549 [14]): 22%
- Activity (THP-1 [15]): 84%
- Activity (HCT-116 [16]): 55%
